Laboratory results reported in ChEMBL document CHEMBL1123566, “Synthesis and cardiac electrophysiological activity of 2- and 3-[(substituted phenyl)alkyl]quinuclidines. Structure-activity relationships” (1987).
Several values for one entry are separate records, joined by “and”; a condition that tells them apart may be missing. Equal values may be shown once.

Tests used:
Canis familiaris [1] = test: Left ventricular refractory period was determined by intravenous administration of two dosages of 3 mg/kg of compound in anesthetized dogs. Value was reported for experiment 1; assay type: functional, Canis lupus familiaris, Cardiac ventricle
Canis familiaris [2] = test: Effective dose administered intravenously to elicit Antiarrhythmic efficacy in anesthetized dogs was reported. Value in parenthesis indicates no. of animals effective at that dose.; assay type: functional, Canis lupus familiaris, Heart
Summary of the method: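 Dogs are anesthetized and the chest reopened. Stimulating and recording electrodes go on the myocardium. Reproducible PES-induced sustained VT or VF is confirmed first; SVT is ended by burst pacing and VF by DC countershock. Compound is given iv in 0.9% saline and inducibility retested. A dose counts as effective when SVT/VF cannot be reinduced in two of three animals.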

Canis familiaris [3] = species: Canis familiaris; test: In vitro electrophysiological evaluation in canine cardiac Purkinje fibres reported as percent change Vmax concentration range of 0.1-10 uM; Minimal (<IO%increase or a decrease in CT); assay type: functional; conditions: Canis lupus familiaris; Purkinje fiber
Summary of the method: (§1)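 Canine cardiac Purkinje fibres, intracellular microelectrode recording, paced at a basic cycle length of 1 s. APD95 and Vmax read simultaneously. Compound: 10 mM stock in deionized water, diluted into Tyrode's solution, tested over the stated concentration range. Each fibre used once as its own control. Result is % change from control, given at 10 µM or as the maximum with its concentration. M = <10% decrease or an increase in Vmax.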

Canis familiaris [4] = test: Left ventricular refractory period was determined by intraduodenal administration of two dosages of 10 mg/kg of (low dose) compound in anesthetized dogs. Value was reported for experiment 2; assay type: functional, Canis lupus familiaris, Cardiac ventricle
Summary of the method: (§2)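 Anesthetized dogs received two intraduodenal doses, the second cumulative (low dose/high dose). Left ventricular FRP and CT were measured 15, 30 and 45 min after dosing. Heart rate and mean blood pressure were taken during nonpacing intervals. Values are percent change from control. The vehicle was 5% dextrose in water/tragacanth. Activity was defined as ≥12% prolongation of FRP or CT.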

Canis familiaris [5] = test: Conduction time was determined by intraduodenal administration of two dosages of 10 mg/kg(high dose) of compound in anesthetized dogs. Value was reported for experiment 1; assay type: functional, Canis lupus familiaris
Summary of the method: (§3)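 Anesthetized dogs; compound given intraduodenally, generally as two doses, the second a cumulative (high) dose. LV functional refractory period and conduction time measured 15, 30 and 45 min after dosing; heart rate and blood pressure measured during nonpacing intervals. Values are % change from control, given per individual animal. Active if FRP or CT prolonged by ≥12%.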

Canis familiaris [6] = test: Conduction time was determined by intraduodenal administration of two dosages of 20 mg/kg (high dose) of compound in anesthetized dogs. Value was reported for experiment 2; assay type: functional, Canis lupus familiaris; summary of the method: as §3
Canis familiaris [7] = test: Left ventricular refractory period was determined by intravenous administration of two dosages of 3 mg/kg of compound in anesthetized dogs. Value was reported for experiment 2; assay type: functional, Canis lupus familiaris, Cardiac ventricle
Canis familiaris [8] = test: Mean arterial blood pressure was determined by intraduodenal administration of two dosages of 10 mg/kg of (high dose) compound in anesthetized dogs. Value was reported for experiment 1; assay type: functional, Canis lupus familiaris; summary of the method: as §2
Canis familiaris [9] = test: Heart rate was determined by intraduodenal administration of two dosages of 10 mg/kg of (high dose) compound in anesthetized dogs. Value was reported for experiment 1; assay type: functional, Canis lupus familiaris; summary of the method: as §3
Canis familiaris [10] = species: Canis familiaris; test: (§4) In vitro electrophysiological evaluation in canine cardiac Purkinje fibres reported as % change for action potential duration at 0.1-100 uM concentration range; assay type: functional, Canis lupus familiaris, Purkinje fiber; summary of the method: as §1
Canis familiaris [11] = species: Canis familiaris; test: In vitro electrophysiological activity in canine cardiac Purkinje fibres given as maximum % change for action potential duration at 0.1-10 uM concentration; assay type: functional, Canis lupus familiaris, Purkinje fiber
Summary of the method: (§5)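 Canine cardiac Purkinje fibres, intracellular recording at 1 s basic cycle length, over cumulative concentration ranges. Compound 10 mM stock in deionized water diluted into Tyrode's. Each fibre used once as its own control. Value is the maximum % change from control in APD at 95% repolarization, with the concentration where it occurred; both values given if a biphasic response (>20% reversal) occurred.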

Canis familiaris [12] = species: Canis familiaris; test: In vitro electrophysiological evaluation in canine cardiac Purkinje fibres reported as percent change Vmax concentration range of 0.1-100 uM; Minimal (<IO%increase or a decrease in CT); assay type: functional; conditions: Canis lupus familiaris; Purkinje fiber; summary of the method: as §1
Canis familiaris [13] = test: Mean arterial blood pressure was determined by intraduodenal administration of two dosages of 10 mg/kg of (low dose) compound in anesthetized dogs. Value was reported for experiment 2; assay type: functional, Canis lupus familiaris
Canis familiaris [14] = test: Heart rate was determined by intraduodenal administration of two dosages of 10 mg/kg of (low dose) compound in anesthetized dogs. Value was reported for experiment 2; assay type: functional, Canis lupus familiaris; summary of the method: as §3
Canis familiaris [15] = species: Canis familiaris; test: In vitro electrophysiological activity in canine cardiac Purkinje fibres given as maximum % change for action potential duration at 0.1-100 uM concentration; assay type: functional, Canis lupus familiaris, Purkinje fiber; summary of the method: as §5
Canis familiaris [16] = test: Conduction time was determined by intraduodenal administration of two dosages of 3 mg/kg (low dose) of compound in anesthetized dogs. Value was reported for experiment 1; assay type: functional, Canis lupus familiaris; summary of the method: as §3
Canis familiaris [17] = test: Left ventricular refractory period was determined by intraduodenal administration of two dosages of 10 mg/kg of (high dose) compound in anesthetized dogs. Value was reported for experiment 1; assay type: functional, Canis lupus familiaris, Cardiac ventricle; summary of the method: as §2
Canis familiaris [18] = test: Left ventricular refractory period was determined by intraduodenal administration of two dosages of 3 mg/kg of (low dose) compound in anesthetized dogs. Value was reported for experiment 1; assay type: functional, Canis lupus familiaris, Cardiac ventricle; summary of the method: as §2
Canis familiaris [19] = species: Canis familiaris; test: as §4; assay type: functional, Canis lupus familiaris, Purkinje fiber; summary of the method: as §1; remark: listed apart in the source
Canis familiaris [20] = test: Mean arterial blood pressure was determined by intraduodenal administration of two dosages of 3 mg/kg of (low dose) compound in anesthetized dogs. Value was reported for experiment 1; assay type: functional, Canis lupus familiaris; summary of the method: as §2
Canis familiaris [21] = test: Heart rate was determined by intraduodenal administration of two dosages of 20 mg/kg of (high dose) compound in anesthetized dogs. Value was reported for experiment 2; assay type: functional, Canis lupus familiaris; summary of the method: as §3
Canis familiaris [22] = species: Canis familiaris; test: In vitro electrophysiological evaluation in canine cardiac Purkinje fibres reported as maximum percent change Vmax concentration range of 0.1-100 uM; assay type: functional; conditions: Canis lupus familiaris; Purkinje fiber; summary of the method: as §1
Canis familiaris [23] = species: Canis familiaris; test: In vitro electrophysiological evaluation in canine cardiac Purkinje fibres reported as percent change Vmax concentration range of 0.1-100 uM; assay type: functional; conditions: Canis lupus familiaris; Purkinje fiber; summary of the method: as §1
Canis familiaris [24] = test: Left ventricular refractory period was determined by intraduodenal administration of two dosages of 20 mg/kg of (high dose) compound in anesthetized dogs. Value was reported for experiment 2; assay type: functional, Canis lupus familiaris, Cardiac ventricle
Canis familiaris [25] = test: Conduction time was determined by intraduodenal administration of two dosages of 10 mg/kg (low dose) of compound in anesthetized dogs. Value was reported for experiment 2; assay type: functional, Canis lupus familiaris; summary of the method: as §3
Canis familiaris [26] = species: Canis familiaris; test: In vitro electrophysiological evaluation in canine cardiac Purkinje fibres reported as maximum percent change Vmax concentration range of 0.1-100 uM; Minimal (<IO%increase or a decrease in CT); assay type: functional; conditions: Canis lupus familiaris; Purkinje fiber; summary of the method: as §1
Canis familiaris [27] = test: Heart rate was determined by intraduodenal administration of two dosages of 3 mg/kg of (low dose) compound in anesthetized dogs. Value was reported for experiment 1; assay type: functional, Canis lupus familiaris; summary of the method: as §3
Canis familiaris [28] = species: Canis familiaris; test: In vitro electrophysiological evaluation in canine cardiac Purkinje fibres reported as % change for action potential duration at 0.1-10 uM concentration range; assay type: functional, Canis lupus familiaris, Purkinje fiber; summary of the method: as §1
Canis familiaris [29] = test: Mean arterial blood pressure was determined by intraduodenal administration of two dosages of 20 mg/kg of (high dose) compound in anesthetized dogs. Value was reported for experiment 2; assay type: functional, Canis lupus familiaris
Canis familiaris [30] = species: Canis familiaris; test: In vitro electrophysiological evaluation in canine cardiac ventricular muscle reported as % change for conduction time(CT) at 0.1-100 uM concentration range; Minimal (<10% decrease or increase inCT).; assay type: functional, Canis lupus familiaris, Muscle tissue
Summary of the method: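 Canine right ventricular/papillary muscle strips in oxygenated Tyrode's, extracellular extra-stimulus conduction-interval method. FRP and CT are read from conduction-interval curves before and during rising concentrations. Compound is a 10 mM aqueous stock diluted into Tyrode's. Each strip is used once as its own control. Readouts are percent change from control at 10 μM, plus the maximum change with its concentration.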

Canis familiaris [31] = species: Canis familiaris; test: In vitro electrophysiological evaluation in canine cardiac Purkinje fibres reported as % change for action potential duration at a concentration of 10 uM; assay type: functional, Canis lupus familiaris, Purkinje fiber; summary of the method: as §1
Canis familiaris [32] = species: Canis familiaris; test: In vitro electrophysiological evaluation in canine cardiac ventricular muscle reported as maximum % change for conduction time(CT) at 0.1-100 uM concentration range; Minimal (<10% decrease or increase inCT).; assay type: functional, Canis lupus familiaris, Muscle tissue
Canis familiaris [33] = species: Canis familiaris; test: In vitro electrophysiological evaluation in canine cardiac Purkinje fibres reported as percent change Vmax at 10 uM at concentration range of 1-100 uM; Minimal (<10% decrease or increase in Vmax).; assay type: functional, organism-based; conditions: Canis lupus familiaris, Purkinje fiber
Summary of the method: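 Canine cardiac Purkinje fibers, intracellular recording, paced at a basic cycle length of 1 s. APD95 and Vmax are recorded together across cumulative concentrations. Compound is a 10 mM aqueous stock diluted into Tyrode's solution. Each fiber is used once as its own control. Readouts are percent change from control at 10 μM, and the maximum change with the concentration where it occurred.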

Canis familiaris [34] = species: Canis familiaris; test: In vitro electrophysiological evaluation in canine cardiac occurred is 100 uM.; assay type: functional; conditions: Canis lupus familiaris; Heart
Canis familiaris [35] = species: Canis familiaris; test: In vitro electrophysiological evaluation in canine cardiac Purkinje fibres reported as % change for action potential duration at 10 uM at 1-100 uM concentration range; assay type: functional, Canis lupus familiaris, Purkinje fiber; summary of the method: as §1
Canis familiaris [36] = species: Canis familiaris; test: In vitro electrophysiological activity in canine cardiac occurred is 1 uM.; assay type: functional, Canis lupus familiaris, Heart
Canis familiaris [37] = species: Canis familiaris; test: In vitro electrophysiological activity in canine cardiac occurred is 100 uM.; assay type: functional, Canis lupus familiaris, Heart

SMILES: Cl.Clc1ccc(C/C=C2\CN3CCC2CC3)cc1
- LV FRP (Canis familiaris [1]): 17%
- Effective dose (Canis familiaris [2]): 0.1 mg/kg and 0.3 mg/kg
- Vmax (Canis familiaris [3]): < 10%
- LV FRP (Canis familiaris [4]): 3%
- CT (Canis familiaris [5]): 3%
- CT (Canis familiaris [6]): -4%
- LV FRP (Canis familiaris [7]): 15%
- Mean blood pressure (Canis familiaris [8]): 25%
- HR (Canis familiaris [9]): 4%
- APD95 (Canis familiaris [10]): 16%
- APD95 (Canis familiaris [11]): 29%
- Vmax (Canis familiaris [12]): < 10%
- Mean blood pressure (Canis familiaris [13]): 12%
- HR (Canis familiaris [14]): -1%
- APD95 (Canis familiaris [15]): 35% and 50%
- CT (Canis familiaris [16]): 0%
- LV FRP (Canis familiaris [17]): 3%
- LV FRP (Canis familiaris [18]): 5%
- APD95 (Canis familiaris [19]): 50%
- Mean blood pressure (Canis familiaris [20]): 19%
- HR (Canis familiaris [21]): 1%
- Vmax (Canis familiaris [22]): -59%
- Vmax (Canis familiaris [23]): -12%
- LV FRP (Canis familiaris [24]): 2%
- CT (Canis familiaris [25]): 0%
- Vmax (Canis familiaris [26]): < 10%
- HR (Canis familiaris [27]): -2%
- APD95 (Canis familiaris [28]): 29%
- Mean blood pressure (Canis familiaris [29]): 12%

SMILES: CCN(CC)CCNC(=O)c1ccc(N)cc1.Cl [PROCAINAMIDE HYDROCHLORIDE]
- CT (Canis familiaris [30]): <10%
- APD95 (Canis familiaris [31]): -4%
- CT (Canis familiaris [32]): <10%
- Vmax (Canis familiaris [33]): < 10%
- Vmax (Canis familiaris [34]): -14% and -10% (2×)
- APD95 (Canis familiaris [35]): -1% and 0%
- APD95 (Canis familiaris [36]): -7%
- APD95 (Canis familiaris [37]): -8% and 3%
